Results reported in ChEMBL document CHEMBL1833804, “Discovery of N-(3-(1-methyl-1,2,3,6-tetrahydropyridin-4-yl)-1H-indol-6-yl) thiophene-2-carboximidamide as a selective inhibitor of human neuronal nitric oxide synthase (nNOS) for the treatment of pain” (J Med Chem, 2011).
pIC50: −log10 of the molar value. The source made the active and inactive calls. The rule behind the calls is not given here.

Columns and labels:
[1] = target: Nitric oxide sythases; iNOS & nNOS (Homo sapiens) (UniProt P29475+P35228); test: Selectivity ratio of IC50 for human recombinant iNOS to IC50 for human recombinant nNOS
Nitric oxide sythases; iNOS & nNOS (Homo sapiens), sequence (P29475 whole entry, looked up): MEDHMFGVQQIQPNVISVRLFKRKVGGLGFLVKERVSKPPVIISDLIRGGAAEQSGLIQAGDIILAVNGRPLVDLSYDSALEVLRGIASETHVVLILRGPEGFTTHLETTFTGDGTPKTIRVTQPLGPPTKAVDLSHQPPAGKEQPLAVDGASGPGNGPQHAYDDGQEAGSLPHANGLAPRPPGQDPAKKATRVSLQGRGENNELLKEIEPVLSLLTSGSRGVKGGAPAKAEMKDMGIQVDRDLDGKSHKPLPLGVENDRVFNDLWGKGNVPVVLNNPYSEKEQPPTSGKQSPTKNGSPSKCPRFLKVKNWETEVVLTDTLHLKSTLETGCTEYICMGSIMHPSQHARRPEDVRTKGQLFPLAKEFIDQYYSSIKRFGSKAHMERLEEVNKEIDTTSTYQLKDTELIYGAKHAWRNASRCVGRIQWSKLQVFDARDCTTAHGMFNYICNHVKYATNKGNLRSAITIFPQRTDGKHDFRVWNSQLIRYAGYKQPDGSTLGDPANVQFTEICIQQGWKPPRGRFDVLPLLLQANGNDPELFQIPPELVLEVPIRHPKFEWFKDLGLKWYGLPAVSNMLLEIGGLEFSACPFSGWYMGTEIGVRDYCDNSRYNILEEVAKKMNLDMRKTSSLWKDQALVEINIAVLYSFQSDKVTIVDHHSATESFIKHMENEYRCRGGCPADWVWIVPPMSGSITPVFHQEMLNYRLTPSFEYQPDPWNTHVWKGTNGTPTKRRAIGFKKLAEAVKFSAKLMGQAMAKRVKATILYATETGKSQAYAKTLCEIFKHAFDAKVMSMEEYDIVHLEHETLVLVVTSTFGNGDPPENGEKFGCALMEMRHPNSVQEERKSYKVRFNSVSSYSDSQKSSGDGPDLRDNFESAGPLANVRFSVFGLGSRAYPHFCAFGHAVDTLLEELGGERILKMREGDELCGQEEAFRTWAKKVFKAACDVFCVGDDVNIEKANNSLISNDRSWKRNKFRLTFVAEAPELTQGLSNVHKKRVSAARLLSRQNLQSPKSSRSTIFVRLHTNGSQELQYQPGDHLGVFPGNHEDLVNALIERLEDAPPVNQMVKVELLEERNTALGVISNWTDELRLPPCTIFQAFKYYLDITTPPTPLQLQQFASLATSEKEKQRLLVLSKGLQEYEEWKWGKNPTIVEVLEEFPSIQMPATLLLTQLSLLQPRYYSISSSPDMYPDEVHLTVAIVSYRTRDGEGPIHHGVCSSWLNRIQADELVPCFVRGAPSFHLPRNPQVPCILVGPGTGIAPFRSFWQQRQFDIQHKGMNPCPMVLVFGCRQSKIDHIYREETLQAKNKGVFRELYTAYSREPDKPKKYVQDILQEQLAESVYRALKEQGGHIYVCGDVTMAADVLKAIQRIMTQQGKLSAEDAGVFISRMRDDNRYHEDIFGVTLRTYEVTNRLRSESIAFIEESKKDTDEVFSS
Nitric oxide sythases; iNOS & nNOS (Homo sapiens), sequence (P35228 whole entry, looked up): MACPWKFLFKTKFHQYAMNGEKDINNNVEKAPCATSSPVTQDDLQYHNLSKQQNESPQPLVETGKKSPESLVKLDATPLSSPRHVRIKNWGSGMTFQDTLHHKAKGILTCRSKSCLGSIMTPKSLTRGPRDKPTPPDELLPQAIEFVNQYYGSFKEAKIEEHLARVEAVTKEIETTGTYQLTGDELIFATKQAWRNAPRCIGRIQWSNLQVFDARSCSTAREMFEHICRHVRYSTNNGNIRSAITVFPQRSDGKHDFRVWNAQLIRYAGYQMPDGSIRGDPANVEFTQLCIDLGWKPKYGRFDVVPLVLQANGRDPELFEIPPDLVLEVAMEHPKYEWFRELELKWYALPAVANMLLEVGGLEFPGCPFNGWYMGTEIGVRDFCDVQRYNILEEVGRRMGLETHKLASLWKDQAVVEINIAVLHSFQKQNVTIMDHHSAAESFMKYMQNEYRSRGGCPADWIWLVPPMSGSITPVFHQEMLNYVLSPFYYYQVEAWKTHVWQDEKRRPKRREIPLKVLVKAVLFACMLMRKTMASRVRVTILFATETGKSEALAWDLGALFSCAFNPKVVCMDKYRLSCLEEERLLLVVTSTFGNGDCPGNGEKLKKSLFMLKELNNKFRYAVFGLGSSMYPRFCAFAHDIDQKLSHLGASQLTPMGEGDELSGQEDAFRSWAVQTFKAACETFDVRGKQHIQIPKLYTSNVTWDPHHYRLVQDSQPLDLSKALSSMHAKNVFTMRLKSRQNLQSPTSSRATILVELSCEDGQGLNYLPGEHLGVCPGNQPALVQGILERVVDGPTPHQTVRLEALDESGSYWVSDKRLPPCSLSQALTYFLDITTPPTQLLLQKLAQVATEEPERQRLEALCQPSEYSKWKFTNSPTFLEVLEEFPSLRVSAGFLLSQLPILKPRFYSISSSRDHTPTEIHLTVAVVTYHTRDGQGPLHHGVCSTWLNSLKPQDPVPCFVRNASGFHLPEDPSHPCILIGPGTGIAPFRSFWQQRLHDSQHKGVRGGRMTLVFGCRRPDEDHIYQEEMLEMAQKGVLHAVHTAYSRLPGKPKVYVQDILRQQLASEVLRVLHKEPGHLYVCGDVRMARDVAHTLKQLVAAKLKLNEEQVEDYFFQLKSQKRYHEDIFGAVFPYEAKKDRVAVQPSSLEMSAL
In short: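 Recombinant human nNOS and iNOS were expressed in baculovirus-infected Sf9 cells, and the assay measured [³H]-L-arginine to [³H]-L-citrulline conversion. nNOS buffer: 40 mM HEPES pH 7.4 with CaCl₂, MgCl₂, BSA, 1 mM NADPH and 1.2 μM CaM. iNOS buffer: 100 mM HEPES pH 7.4 with 120 μM NADPH and 100 nM CaM. Compound was preincubated 15 min at RT, then reacted 45 min at 37 °C. Citrulline was separated on DOWEX and counted by scintillation, in duplicate. The ratio is IC50 iNOS/IC50 nNOS.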

Gerbillinae = test: Neuroprotective activity in gerbil cerebral ischemia model; type: functional
[2] = target: T1, Nitric oxide synthase 3 (Homo sapiens) (UniProt P29474); test: Inhibition of eNOS in human arteries precontracted with U46619 assessed as inhibition of acteylcholine-induced vasorelaxation at 1 to 100 uM after 50 mins
T1 sequence (whole entry): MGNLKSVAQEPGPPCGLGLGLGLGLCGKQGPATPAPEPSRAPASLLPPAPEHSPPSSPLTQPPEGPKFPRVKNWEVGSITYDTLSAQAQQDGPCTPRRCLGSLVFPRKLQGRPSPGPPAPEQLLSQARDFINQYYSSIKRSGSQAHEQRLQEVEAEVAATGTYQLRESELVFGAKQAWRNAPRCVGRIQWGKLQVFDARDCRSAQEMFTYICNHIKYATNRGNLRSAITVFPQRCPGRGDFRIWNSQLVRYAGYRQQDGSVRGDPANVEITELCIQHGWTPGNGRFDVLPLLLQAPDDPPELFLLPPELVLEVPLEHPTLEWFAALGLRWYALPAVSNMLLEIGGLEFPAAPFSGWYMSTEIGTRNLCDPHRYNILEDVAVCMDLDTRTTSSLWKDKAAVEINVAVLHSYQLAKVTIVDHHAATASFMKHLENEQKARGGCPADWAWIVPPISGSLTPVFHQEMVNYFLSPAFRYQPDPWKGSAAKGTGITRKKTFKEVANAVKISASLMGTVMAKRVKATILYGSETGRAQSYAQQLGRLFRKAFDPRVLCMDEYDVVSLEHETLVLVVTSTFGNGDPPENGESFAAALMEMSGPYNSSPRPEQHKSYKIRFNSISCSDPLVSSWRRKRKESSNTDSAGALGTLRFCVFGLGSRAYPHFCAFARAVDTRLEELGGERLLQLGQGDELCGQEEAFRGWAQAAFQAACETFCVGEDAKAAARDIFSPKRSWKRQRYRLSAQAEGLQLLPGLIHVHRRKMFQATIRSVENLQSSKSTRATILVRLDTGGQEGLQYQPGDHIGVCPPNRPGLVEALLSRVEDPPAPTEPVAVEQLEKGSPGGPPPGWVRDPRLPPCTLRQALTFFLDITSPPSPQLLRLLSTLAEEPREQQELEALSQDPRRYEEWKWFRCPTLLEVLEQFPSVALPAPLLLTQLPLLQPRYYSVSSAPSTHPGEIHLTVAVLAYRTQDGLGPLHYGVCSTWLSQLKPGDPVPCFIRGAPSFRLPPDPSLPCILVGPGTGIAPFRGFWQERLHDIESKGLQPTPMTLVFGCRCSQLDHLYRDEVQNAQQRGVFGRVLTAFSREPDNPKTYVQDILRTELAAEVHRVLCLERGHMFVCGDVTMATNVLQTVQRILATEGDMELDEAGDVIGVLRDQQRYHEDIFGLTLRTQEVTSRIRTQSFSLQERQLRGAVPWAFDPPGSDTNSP
In short: (§1)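 Human resistance artery rings of about 2 mm from surgical explants, wire-mounted in myograph baths of Krebs-bicarbonate PSS gassed with 95% O2/5% CO2 at 37 °C. Rings equilibrated at least 30 min with washes every 15 min, then standardised. Isometric tension recorded during ACh relaxation (10^-10 to 10^-5 M).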

[3] = target: Nitric oxide synthase, inducible (Homo sapiens, UniProt P35228); test: Inhibition of human recombinant iNOS expressed in Sf9 cells assessed as inhibition of conversion of [3H]-L-arginine to [3H]-L-citrulline after 45 mins by liquid scintillation counting
Nitric oxide synthase, inducible, sequence (P35228 whole entry): as the sequence (P35228 whole entry, looked up) above
In short: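 Recombinant human iNOS from baculovirus-infected Sf9 cells in 100 mM HEPES pH 7.4 with 1 mM CaCl2, 1 mM EDTA, 1 mM DTT, 1 μM FMN, 1 μM FAD, 10 μM BH4, 120 μM NADPH and 100 nM CaM. Compound preincubated 15 min at RT, then 45 min at 37 °C. [3H]-citrulline from [3H]-L-arginine separated on Dowex and counted by scintillation. Duplicates.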

Cytochrome P450 2D6 = Cytochrome P450 2D6 (Homo sapiens, UniProt P10635); test: Inhibition of CYP2D6 using AMMC as substrate; type: ADME
Cytochrome P450 2D6, sequence (P10635 whole entry): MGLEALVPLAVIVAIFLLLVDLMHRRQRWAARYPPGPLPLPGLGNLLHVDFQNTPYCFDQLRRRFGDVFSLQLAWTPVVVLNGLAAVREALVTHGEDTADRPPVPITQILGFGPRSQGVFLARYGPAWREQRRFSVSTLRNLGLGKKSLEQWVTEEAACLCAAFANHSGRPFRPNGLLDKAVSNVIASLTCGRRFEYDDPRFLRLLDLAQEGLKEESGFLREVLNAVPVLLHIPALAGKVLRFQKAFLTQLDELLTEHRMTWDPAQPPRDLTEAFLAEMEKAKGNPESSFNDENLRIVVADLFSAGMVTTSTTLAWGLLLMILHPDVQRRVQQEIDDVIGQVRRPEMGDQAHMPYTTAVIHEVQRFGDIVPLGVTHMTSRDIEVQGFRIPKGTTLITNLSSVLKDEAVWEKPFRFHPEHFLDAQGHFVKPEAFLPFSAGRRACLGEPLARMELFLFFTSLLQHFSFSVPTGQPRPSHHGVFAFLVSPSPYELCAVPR
In short: (§2)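 Insect-cell microsomes expressing single human CYP isozymes, incubated at 37 °C with an NADPH regenerating system (NADP+, glucose-6-phosphate, G6P dehydrogenase, MgCl2) and an isozyme-specific fluorogenic substrate. Formation of the fluorescent metabolite was measured with and without test compound across 0.0457–100 μM. An enzyme-selective inhibitor served as positive control. Duplicate determinations, IC50 reported.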

Cytochrome P450 1A2 = target: T2, Cytochrome P450 1A2 (Homo sapiens, UniProt P05177); test: Inhibition of CYP1A2 using CEC as substrate; type: ADME; in short: as §2
T2 sequence (P05177 whole entry): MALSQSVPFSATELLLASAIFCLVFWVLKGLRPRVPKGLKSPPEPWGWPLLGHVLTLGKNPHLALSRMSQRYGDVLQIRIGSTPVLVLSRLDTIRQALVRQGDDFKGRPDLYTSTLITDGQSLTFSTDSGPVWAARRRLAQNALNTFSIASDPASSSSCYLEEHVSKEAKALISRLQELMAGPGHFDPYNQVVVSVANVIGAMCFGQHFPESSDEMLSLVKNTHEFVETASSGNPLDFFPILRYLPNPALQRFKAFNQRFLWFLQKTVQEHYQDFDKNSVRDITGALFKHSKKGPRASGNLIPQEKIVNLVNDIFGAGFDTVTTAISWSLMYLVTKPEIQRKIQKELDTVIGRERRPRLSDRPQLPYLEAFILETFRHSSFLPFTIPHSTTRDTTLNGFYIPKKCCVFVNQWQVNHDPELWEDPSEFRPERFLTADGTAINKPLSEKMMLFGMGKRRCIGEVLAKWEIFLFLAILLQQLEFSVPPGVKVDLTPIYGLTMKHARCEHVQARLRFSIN

[4] = target: T1, Nitric oxide synthase 3 (Homo sapiens); test: Inhibition of eNOS in human arteries precontracted with U46619 assessed as inhibition of acteylcholine-induced vasorelaxation at 1 to 100 uM after 50 mins in the presence of 1 mM L-arginine; in short: as §1
Rattus norvegicus [5] = test: Analgesic activity in ip dosed rat spinal nerve ligation model assessed as reversal of thermal hyperalgesia measured after 60 to 120 mins; type: functional, organism-based
In short: (§3)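 Rat Chung model: L5 and L6 spinal nerves tightly ligated with 4-0 silk distal to the DRG under halothane anaesthesia, animals recovered in individual cages. Single intraperitoneal dose, 10 or 60 mg/kg. Read-out was paw withdrawal latency to radiant heat, expressed as percent reversal of thermal hyperalgesia over time after dosing.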

Cytochrome P450 3A4 [6] = target: T3, Cytochrome P450 3A4 (Homo sapiens, UniProt P08684); test: Inhibition of CYP3A4 using BFC as substrate; type: ADME; in short: as §2
T3 sequence (P08684 whole entry): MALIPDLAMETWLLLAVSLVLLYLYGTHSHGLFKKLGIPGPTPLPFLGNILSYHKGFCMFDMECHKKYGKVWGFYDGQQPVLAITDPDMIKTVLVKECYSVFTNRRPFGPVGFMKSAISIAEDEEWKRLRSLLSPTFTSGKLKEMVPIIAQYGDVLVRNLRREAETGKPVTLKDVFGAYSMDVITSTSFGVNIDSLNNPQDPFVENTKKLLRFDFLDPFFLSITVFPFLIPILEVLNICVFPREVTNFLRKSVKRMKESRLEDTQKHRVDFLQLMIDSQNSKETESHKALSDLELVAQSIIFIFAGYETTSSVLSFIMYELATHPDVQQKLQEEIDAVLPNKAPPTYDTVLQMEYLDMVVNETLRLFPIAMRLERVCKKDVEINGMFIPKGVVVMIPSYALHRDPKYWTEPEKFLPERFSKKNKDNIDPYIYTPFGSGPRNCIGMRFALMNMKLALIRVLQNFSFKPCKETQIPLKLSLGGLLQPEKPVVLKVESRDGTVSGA

Cytochrome P450 2C9 = Cytochrome P450 2C9 (Homo sapiens, UniProt P11712); test: Inhibition of CYP2C9 using MFC as substrate; type: ADME; in short: as §2
Cytochrome P450 2C9, sequence (P11712 whole entry): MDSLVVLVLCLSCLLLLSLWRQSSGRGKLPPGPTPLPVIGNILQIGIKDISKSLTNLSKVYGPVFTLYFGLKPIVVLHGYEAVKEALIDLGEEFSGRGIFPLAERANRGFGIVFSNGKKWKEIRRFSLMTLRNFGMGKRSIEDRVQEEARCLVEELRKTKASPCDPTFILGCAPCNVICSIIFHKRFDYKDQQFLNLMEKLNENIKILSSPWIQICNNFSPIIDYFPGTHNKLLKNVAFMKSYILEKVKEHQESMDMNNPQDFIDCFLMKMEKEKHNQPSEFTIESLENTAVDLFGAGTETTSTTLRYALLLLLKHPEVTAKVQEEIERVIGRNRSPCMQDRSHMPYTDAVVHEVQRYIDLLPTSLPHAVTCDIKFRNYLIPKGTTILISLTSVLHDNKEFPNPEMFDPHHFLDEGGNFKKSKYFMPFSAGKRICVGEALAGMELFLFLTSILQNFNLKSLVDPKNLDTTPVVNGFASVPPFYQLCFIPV

Cytochrome P450 3A4 [7] = target: T3, Cytochrome P450 3A4; test: Inhibition of CYP3A4 using BQ as substrate; type: ADME; in short: as §2
Nitric oxide synthase 3 = target: T4, Nitric oxide synthase 3 (Homo sapiens, UniProt P29474); test: Inhibition of human recombinant eNOS expressed in Sf9 cells assessed as inhibition of conversion of [3H]-L-arginine to [3H]-L-citrulline after 45 mins by liquid scintillation counting
T4 sequence (P29474 whole entry): T1 sequence (whole entry)
In short: (§4)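 Recombinant human eNOS or nNOS from baculovirus-infected Sf9 cells in 40 mM HEPES pH 7.4 with 2.4 mM CaCl2, 1 mM MgCl2, 1 mg/mL BSA, 1 mM EDTA, 1 mM DTT, 1 μM FMN, 1 μM FAD, 10 μM BH4, 1 mM NADPH and 1.2 μM CaM. Compound preincubated 15 min at RT, then [3H]-L-arginine conversion ran 45 min at 37 °C. Stopped with pH 5.5 HEPES/EGTA/EDTA buffer. [3H]-citrulline separated on Dowex and counted by scintillation. Duplicates.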

Rattus norvegicus [8] = test: Analgesic activity in rat SNL model assessed as reversal of thermal hyperalgesia at 60 mg/kg, ip administered as single dose measured at 90 mins; type: functional; details: route intraperitoneal; in short: as §3
Nitric oxide synthase 1 = Nitric oxide synthase 1 (Homo sapiens, UniProt P29475); test: Inhibition of human recombinant nNOS expressed in Sf9 cells assessed as inhibition of conversion of [3H]-L-arginine to [3H]-L-citrulline after 45 mins by liquid scintillation counting; in short: as §4
Nitric oxide synthase 1, sequence (P29475 whole entry): as the sequence (P29475 whole entry, looked up) above

Cytochrome P450 2C19 = Cytochrome P450 2C19 (Homo sapiens, UniProt P33261); test: Inhibition of CYP2C19 using CEC as substrate; type: ADME; in short: as §2
Cytochrome P450 2C19, sequence (P33261 whole entry): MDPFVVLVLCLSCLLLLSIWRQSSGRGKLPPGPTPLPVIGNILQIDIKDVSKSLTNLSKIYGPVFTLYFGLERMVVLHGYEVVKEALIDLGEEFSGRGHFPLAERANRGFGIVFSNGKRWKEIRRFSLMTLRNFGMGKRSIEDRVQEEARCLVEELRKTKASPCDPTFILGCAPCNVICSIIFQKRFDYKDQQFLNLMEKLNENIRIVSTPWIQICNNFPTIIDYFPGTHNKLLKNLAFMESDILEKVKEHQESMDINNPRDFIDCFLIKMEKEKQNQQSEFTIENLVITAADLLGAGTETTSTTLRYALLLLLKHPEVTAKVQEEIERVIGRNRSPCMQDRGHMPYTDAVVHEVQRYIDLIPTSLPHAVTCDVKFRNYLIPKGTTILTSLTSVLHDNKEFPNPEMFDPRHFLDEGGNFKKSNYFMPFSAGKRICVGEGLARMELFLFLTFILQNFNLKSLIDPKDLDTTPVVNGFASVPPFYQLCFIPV

Homo sapiens = species: Homo sapiens; test: Antimigraine activity in migraine patients relative to placebo treated control; type: functional
[9] = target: T1, Nitric oxide synthase 3 (Homo sapiens); test: Inhibition of eNOS in human arteries precontracted with U46619 assessed as inhibition of acteylcholine-induced vasorelaxation after 50 mins; in short: as §1
[10] = target: T1, Nitric oxide synthase 3 (Homo sapiens); test: Inhibition of eNOS in human arteries precontracted with U46619 assessed as inhibition of acteylcholine-induced vasorelaxation at 100 uM after 50 mins in the presence of 1 mM L-arginine; in short: as §1

| Compound | Ratio IC50 [1] | pIC50 [3] | pIC50 (Nitric oxide synthase 3) | pIC50 (Nitric oxide synthase 1) | also measured |
| --- | --- | --- | --- | --- | --- |
| CN1CCC[C@@H]1CCn1ccc2ccc(/N=C(\N)c3cccs3)cc21 | 225 |  |  |  |  |
| O=[N+]([O-])c1cccc2cn[nH]c12 [7-NITROINDAZOLE] |  |  |  |  | Activity (Gerbillinae): 22% |
| CN1CC=C(c2c[nH]c3cc(NC(=N)c4cccs4)ccc23)CC1.Cl.Cl | 15 | 4.91 | 4.58 | 6.10 | inhibition [2]: inactive; pIC50 (Cytochrome P450 2D6): 4.20; pIC50 (Cytochrome P450 1A2; read-out: IC50): < 4.00; inhibition [4]: inactive; Activity (Rattus norvegicus [5]): Dose-dependent effect; pIC50 (Cytochrome P450 3A4 [6]): 4.13; pIC50 (Cytochrome P450 2C9; read-out: IC50): 4.14; pIC50 (Cytochrome P450 3A4 [7]): < 4.00; Activity (Rattus norvegicus [8]): 67%; pIC50 (Cytochrome P450 2C19): 4.40 |
| N=C(Nc1ccc2c(C3CN4CCC3CC4)c[nH]c2c1)c1cccs1 (single isomer, unassigned; enantiomer 1) [listing 1 of 2 here] |  | 4.28 | 4.63 | 6.28 |  |
| CN1CCC(c2c[nH]c3cc(NC(=N)c4cccs4)ccc23)C1 (stereo unspecified) | 13 | 5.59 |  |  |  |
| N=C(Nc1ccc2c(C3CN4CCC3CC4)c[nH]c2c1)c1cccs1 (racemic) [listing 1 of 2 here] |  | 4.74 | 4.48 | 5.91 |  |
| FC(F)(F)c1ccccc1-n1ccnc1 |  |  |  |  | Activity (Gerbillinae): 8% |
| N=C(Nc1ccc2c(C3CN4CCC3CC4)c[nH]c2c1)c1cccs1 (single isomer, unassigned; enantiomer 2) | 309 |  |  |  |  |
| CNC(=N)NCCC[C@H](N)C(=O)O.Cl.Cl |  |  |  |  | Activity (Homo sapiens): 67% |
| N=C(Nc1ccc2c(C3CN4CCC3CC4)c[nH]c2c1)c1cccs1 (racemic) [listing 2 of 2 here] | 15 |  |  |  |  |
| N=C(Nc1ccc(CCNCc2cccc(Cl)c2)cc1)c1cccs1 |  |  |  |  | Activity (Gerbillinae): 44% |
| COC(=O)[C@@H](N)CCCNC(=N)N[N+](=O)[O-] | 1.2 | 6.08 | 6.17 | 6.16 | inhibition [9]: Dose-dependent effect; inhibition [10]: inactive |
| N=C(Nc1ccc2c(C3CN4CCC3CC4)c[nH]c2c1)c1cccs1 (single isomer, unassigned; enantiomer 1) [listing 2 of 2 here] | 98 |  |  |  |  |
| CN1CCC(c2c[nH]c3cc(NC(=N)c4cccs4)ccc23)CC1 | 78 |  | 4.97 | 6.92 |  |
| Cl.Cl.N=C(Nc1ccc2c(C3CN4CCC3CC4)c[nH]c2c1)c1cccs1 (single isomer, unassigned; enantiomer 2) |  | 3.86 | 4.39 | 6.35 | pIC50 (Cytochrome P450 2D6): < 4.00; IC50 (Cytochrome P450 1A2): Not Active; pIC50 (Cytochrome P450 3A4 [6]): 4.00; IC50 (Cytochrome P450 2C9): Not Active; pIC50 (Cytochrome P450 3A4 [7]): < 4.00; pIC50 (Cytochrome P450 2C19): 4.30 |
| N=C(Nc1ccc2c(C3=CN4CCC3CC4)c[nH]c2c1)c1cccs1 | 6 | 5.08 |  | 5.82 |  |
